Laboratory results published in ChEMBL document CHEMBL1143653, “Discovery of a (1H-benzoimidazol-2-yl)-1H-pyridin-2-one (BMS-536924) inhibitor of insulin-like growth factor I receptor kinase with in vivo antitumor activity” (J Med Chem, 2005).

Experiments:
Cytochrome P450 3A4 [1] = molecular target: T1, Cytochrome P450 3A4 (Homo sapiens, UniProt P08684); test: Concentration required to inhibit cytochrome P450 isozyme CYP3A4-BzRes in vitro by 50%; type: ADME
Cytochrome P450 1A2 = molecular target: T2, Cytochrome P450 1A2 (Homo sapiens, UniProt P05177); test: Concentration required to inhibit Cytochrome P450 1A2 in vitro by 50%; type: ADME
T2 sequence (P05177 whole entry): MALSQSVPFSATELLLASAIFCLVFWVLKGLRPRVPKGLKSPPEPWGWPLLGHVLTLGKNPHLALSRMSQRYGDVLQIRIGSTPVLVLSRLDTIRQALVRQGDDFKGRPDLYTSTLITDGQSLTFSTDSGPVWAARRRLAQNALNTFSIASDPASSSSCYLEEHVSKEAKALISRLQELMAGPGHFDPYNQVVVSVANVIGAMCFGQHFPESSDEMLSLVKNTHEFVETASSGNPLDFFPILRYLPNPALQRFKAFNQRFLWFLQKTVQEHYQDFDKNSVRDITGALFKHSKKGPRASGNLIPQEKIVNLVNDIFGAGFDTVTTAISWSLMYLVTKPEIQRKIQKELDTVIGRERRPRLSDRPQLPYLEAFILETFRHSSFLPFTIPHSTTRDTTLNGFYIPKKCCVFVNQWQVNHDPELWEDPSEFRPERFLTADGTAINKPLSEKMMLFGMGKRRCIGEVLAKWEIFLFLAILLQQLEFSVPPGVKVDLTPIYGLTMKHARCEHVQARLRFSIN

Cytochrome P450 2C9 = Cytochrome P450 2C9 (Homo sapiens, UniProt P11712); test: Concentration required to inhibit Cytochrome P450 2C9 in vitro by 50%
Cytochrome P450 2C19 = Cytochrome P450 2C19 (Homo sapiens, UniProt P33261); test: Concentration required to inhibit cytochrome P450 isozyme CYP2C19 in vitro by 50%; type: ADME
Cytochrome P450 3A4 [2] = molecular target: T1, Cytochrome P450 3A4; test: Concentration required to inhibit cytochrome P450 isozyme CYP3A4-BFC in vitro by 50%; type: ADME
[3] = In vitro inhibitory concentration against Geo (colon) cell line with ATP concentration at 1/2Km; type: functional, Homo sapiens
MCF7 = test: In vitro inhibitory concentration against MCF-7(breast) cell line with ATP concentration at 1/2Km; type: functional, cell-based; details: Homo sapiens
COLO 205 = test: In vitro inhibitory concentration against COLO 205 (colon) cell line with ATP concentration at 1/2Km; type: functional, cell-based; details: Homo sapiens
[4] = In vitro inhibitory concentration against MDA PCa-2b (prostate) cell line with ATP concentration at 1/2Km; type: functional, Homo sapiens
RD = test: In vitro inhibitory concentration against RD1 (rhabdomyosarcoma) cell line with ATP concentration at 1/2Km; type: functional, cell-based; details: Homo sapiens
[5] = Bioavailability in monkey at 5 mg/kg oral dose; type: ADME, organism-based; details: cercopithecidae, in vivo
[6] = Bioavailability in rat administered perorally at 50 mg/kg; type: ADME, organism-based; details: in vivo, po
[7] = Bioavailability in mouse administered perorally at 20 mg/kg; type: ADME, organism-based; details: in vivo, po
[8] = molecular target: Dual specificity mitogen-activated protein kinase kinase 1 (Homo sapiens, UniProt Q02750); test: In vitro inhibitory concentration against MEK with ATP concentration at 1/2Km
Summary of the method: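 Cell-free kinase inhibition assay. ATP was set at ½ Km, determined separately for each kinase, and the IC50 was derived under that condition.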

[9] = Bioavailability in dog at 5 mg/kg oral dose; type: ADME, organism-based, Canis lupus familiaris; details: in vivo
[10] = Total clearance in monkey at 2 mg/kg intravenous dose; type: ADME, organism-based; design: dose 2 mg/kg, route intravenous; details: cercopithecidae, in vivo, read-out: CLtot
[11] = Total clearance in rat when administered intravenously at 4 mg/kg; type: ADME, organism-based; design: dose 4 mg/kg, route intravenous; details: in vivo, iv, read-out: CLtot
[12] = Total clearance in dog when administered intravenously at 2 mg/kg; type: ADME, organism-based, Canis lupus familiaris; design: dose 2 mg/kg, route intravenous; details: in vivo, iv, read-out: CLtot
[13] = Total clearance in mouse when administered intravenously at 4 mg/kg; type: ADME, organism-based; design: dose 4 mg/kg, route intravenous; details: in vivo, iv, read-out: CLtot
[14] = Steady-state volume of distribution in rat when administered intravenously at 4 mg/kg; type: ADME, organism-based; design: dose 4 mg/kg, route intravenous; details: in vivo, iv, read-out: Vss
[15] = Steady-state volume of distribution in mouse when administered intravenously at 4 mg/kg; type: ADME, organism-based; design: dose 4 mg/kg, route intravenous; details: in vivo, iv, read-out: Vss
[16] = Steady-state volume of distribution in monkey when administered intravenously at 2 mg/kg; type: ADME, organism-based; design: dose 2 mg/kg, route intravenous; details: cercopithecidae, in vivo, iv, read-out: Vss
[17] = Steady-state volume of distribution in dog when administered intravenously at 2 mg/kg; type: ADME, organism-based, Canis lupus familiaris; design: dose 2 mg/kg, route intravenous; details: in vivo, iv, read-out: Vss
[18] = Maximum concentration in dog administered orally at 5 mg/kg; type: ADME, organism-based, Canis lupus familiaris; design: dose 5 mg/kg, route oral; details: in vivo, po
[19] = Maximum concentration in rat administered orally at 50 mg/kg; type: ADME, organism-based; design: dose 50 mg/kg, route oral; details: in vivo, po
[20] = Maximum concentration in monkey administered orally at 5 mg/kg; type: ADME, organism-based; design: dose 5 mg/kg, route oral; details: cercopithecidae, in vivo, po
[21] = Maximum concentration in mouse administered orally at 20 mg/kg; type: ADME, organism-based; design: dose 20 mg/kg, route oral; details: in vivo, po

T1 sequence (P08684 whole entry): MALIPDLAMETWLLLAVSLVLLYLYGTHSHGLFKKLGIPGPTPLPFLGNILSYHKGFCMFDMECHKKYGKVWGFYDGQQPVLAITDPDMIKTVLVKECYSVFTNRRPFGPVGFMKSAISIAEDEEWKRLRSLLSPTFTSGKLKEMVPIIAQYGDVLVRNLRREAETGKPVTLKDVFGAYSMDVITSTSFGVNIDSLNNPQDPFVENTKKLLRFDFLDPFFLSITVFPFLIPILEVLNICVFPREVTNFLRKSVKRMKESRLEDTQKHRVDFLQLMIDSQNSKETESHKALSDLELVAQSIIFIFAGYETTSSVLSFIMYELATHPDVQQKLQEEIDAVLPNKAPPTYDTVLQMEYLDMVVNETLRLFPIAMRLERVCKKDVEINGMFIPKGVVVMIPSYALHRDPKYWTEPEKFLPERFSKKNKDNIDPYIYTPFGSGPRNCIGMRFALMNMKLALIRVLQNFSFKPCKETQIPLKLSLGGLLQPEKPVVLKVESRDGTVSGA
Sequence of Cytochrome P450 2C9 (P11712 whole entry): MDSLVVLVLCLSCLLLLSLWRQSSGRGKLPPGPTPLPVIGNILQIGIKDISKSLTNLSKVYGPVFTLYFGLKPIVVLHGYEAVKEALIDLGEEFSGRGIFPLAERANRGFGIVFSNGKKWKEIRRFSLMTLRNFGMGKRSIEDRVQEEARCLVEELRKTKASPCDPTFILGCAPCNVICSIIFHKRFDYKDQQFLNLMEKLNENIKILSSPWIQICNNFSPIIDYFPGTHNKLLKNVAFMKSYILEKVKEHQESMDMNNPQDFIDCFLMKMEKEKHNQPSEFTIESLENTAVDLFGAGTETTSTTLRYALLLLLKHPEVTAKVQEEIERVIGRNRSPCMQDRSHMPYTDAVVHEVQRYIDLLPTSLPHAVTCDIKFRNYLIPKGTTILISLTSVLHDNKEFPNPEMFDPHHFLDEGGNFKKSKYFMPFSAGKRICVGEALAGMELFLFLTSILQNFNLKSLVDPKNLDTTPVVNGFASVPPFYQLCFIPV
Sequence of Dual specificity mitogen-activated protein kinase kinase 1 (Q02750 whole entry): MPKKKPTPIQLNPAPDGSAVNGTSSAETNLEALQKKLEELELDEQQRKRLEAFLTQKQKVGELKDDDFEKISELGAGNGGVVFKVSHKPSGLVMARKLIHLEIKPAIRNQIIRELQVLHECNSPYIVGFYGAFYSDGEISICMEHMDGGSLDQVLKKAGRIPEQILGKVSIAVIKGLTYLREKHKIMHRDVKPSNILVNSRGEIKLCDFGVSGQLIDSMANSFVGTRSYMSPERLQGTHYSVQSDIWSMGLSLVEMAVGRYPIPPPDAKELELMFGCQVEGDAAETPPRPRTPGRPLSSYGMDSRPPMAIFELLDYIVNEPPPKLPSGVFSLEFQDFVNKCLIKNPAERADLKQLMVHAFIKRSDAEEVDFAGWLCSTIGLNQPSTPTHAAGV
Sequence of Cytochrome P450 2C19 (P33261 whole entry): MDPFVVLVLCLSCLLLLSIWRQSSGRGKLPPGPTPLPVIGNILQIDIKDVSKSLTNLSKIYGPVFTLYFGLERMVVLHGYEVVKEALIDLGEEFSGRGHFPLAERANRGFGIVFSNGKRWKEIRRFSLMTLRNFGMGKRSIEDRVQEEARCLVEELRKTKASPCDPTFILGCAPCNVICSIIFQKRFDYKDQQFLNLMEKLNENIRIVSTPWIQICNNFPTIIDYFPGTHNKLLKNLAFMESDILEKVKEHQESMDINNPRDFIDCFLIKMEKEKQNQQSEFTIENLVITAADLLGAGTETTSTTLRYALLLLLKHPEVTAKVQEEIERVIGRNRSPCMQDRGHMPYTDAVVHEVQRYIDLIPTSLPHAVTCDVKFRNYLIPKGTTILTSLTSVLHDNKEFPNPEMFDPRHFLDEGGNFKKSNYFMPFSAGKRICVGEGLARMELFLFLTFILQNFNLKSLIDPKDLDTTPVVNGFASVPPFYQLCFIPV

Cc1cc(-n2ccnc2)cc2[nH]c(-c3c(NCC(O)c4cccc(Cl)c4)cc[nH]c3=O)nc12 (configuration not stated)
IC50 (Cytochrome P450 3A4 [1]): < 18 nM | IC50 (Cytochrome P450 1A2): < 18 nM | IC50 (Cytochrome P450 2C9): < 18 nM | IC50 (Cytochrome P450 2C19): 26 nM | IC50 (Cytochrome P450 3A4 [2]): < 18 nM

Cc1cc(N2CCOCC2)cc2[nH]c(-c3c(NC[C@@H](O)c4cccc(Cl)c4)cc[nH]c3=O)nc12
IC50 [3]: 320 nM | IC50 (MCF7): 460 nM | IC50 (COLO 205): 212 nM | IC50 [4]: 194 nM | IC50 (RD): 202 nM | bioavailability [5]: 32% | bioavailability [6]: > 100% | bioavailability [7]: 50% | IC50 [8]: 182 nM | bioavailability [9]: 70% | clearance [10]: 16.5 mL/min/kg | clearance [11]: 5.8 mL/min/kg | clearance [12]: 4.1 mL/min/kg | clearance [13]: 37.8 mL/min/kg | Vd [14]: 0.8 L/kg | Vd [15]: 1.9 L/kg | Vd [16]: 1.4 L/kg | Vd [17]: 1.3 L/kg | Cmax [18]: 4.1 µM | Cmax [19]: 69 µM | Cmax [20]: 1.3 µM | Cmax [21]: 3.8 µM
